Laboratory results taken from ChEMBL document CHEMBL2086372 (ACS Med Chem Lett, 2012).
Activity calls are given as the source filed them. The rule behind the calls is not given here.

Tests used:
[1] = target: T1, Alpha-2C adrenergic receptor (Homo sapiens) (UniProt P18825); experiment: Agonist activity at human alpha2C adrenoceptor expressed in CHO cells assessed as extracellular acidification measured after 4 mins by cytosensor microphysiometric analysis relative to control; format: functional, cell-based
T1 sequence (whole entry): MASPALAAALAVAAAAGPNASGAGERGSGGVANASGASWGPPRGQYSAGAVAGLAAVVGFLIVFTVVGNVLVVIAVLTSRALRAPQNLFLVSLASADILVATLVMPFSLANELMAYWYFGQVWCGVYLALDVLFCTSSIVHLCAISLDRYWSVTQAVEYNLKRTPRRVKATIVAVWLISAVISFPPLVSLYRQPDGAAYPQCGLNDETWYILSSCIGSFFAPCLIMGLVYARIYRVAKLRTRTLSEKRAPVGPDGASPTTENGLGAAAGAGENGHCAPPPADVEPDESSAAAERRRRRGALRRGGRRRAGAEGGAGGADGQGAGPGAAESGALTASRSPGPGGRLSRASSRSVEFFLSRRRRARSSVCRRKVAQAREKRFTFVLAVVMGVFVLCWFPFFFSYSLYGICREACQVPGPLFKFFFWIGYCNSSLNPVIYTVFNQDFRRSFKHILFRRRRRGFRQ
Procedure, shortened: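 Binding and functional assays run on CHO cells expressing recombinant human α2-AR subtypes. Functional read-outs are agonist potency (pEC50) with intrinsic activity (ia), or antagonist pKb. Affinity is reported as pKi. Values are means ± SEMs of 3–6 separate experiments.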

Mus musculus [2] = experiment: Effect on morphine-dependence in CD1 mouse assessed as decrease in naloxone-precipitated teeth chatter at 0.05 mg/kg, ip administered chronically 15 mins prior to each morphine challenge relative to vehicle-treated control; format: functional, organism-based; parameters: dose 0.05 mg/kg
Procedure, shortened: (§1)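 Acquisition of morphine dependence in mice, tested with repeated ip dosing (racemate 0.05 mg/kg, enantiomers 0.025 mg/kg). Withdrawal was precipitated by naloxone. Scored signs were jumping frequency and somatic signs (rearing, forepaw tremors, teeth chatter). Groups were compared with vehicle and with the morphine group.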

Mus musculus [3] = experiment: Effect on morphine-dependence in CD1 mouse assessed as decrease in naloxone-precipitated rearing at 0.05 mg/kg, ip administered chronically 15 mins prior to each morphine challenge relative to vehicle-treated control; format: functional, organism-based; parameters: dose 0.05 mg/kg; procedure, shortened: as §1
Mus musculus [4] = experiment: Effect on morphine-dependence in CD1 mouse assessed as decrease in naloxone-precipitated jumping at 0.05 mg/kg, ip administered chronically 15 mins prior to each morphine challenge relative to vehicle-treated control; format: functional, organism-based; parameters: dose 0.05 mg/kg; procedure, shortened: as §1
Mus musculus [5] = experiment: Effect on morphine-dependence in CD1 mouse assessed as decrease in naloxone-precipitated teeth chatter at 0.05 mg/kg, ip administered acutely 15 mins prior to naloxone challenge relative to vehicle-treated control; format: functional, organism-based; parameters: dose 0.05 mg/kg
Procedure, shortened: as §1, with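 “Expression” for “Acquisition”, “a single acute” for “repeated”, “dose” for “dosing”, “naloxone in control and morphine-treated mice.” for “naloxone.”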

Mus musculus [6] = experiment: Antidepressant activity in CD1 mouse assessed as decrease in immobility time at 0.05 mg/kg, ip after 15 mins by forced swim test relative to vehicle-treated control; format: functional, organism-based; parameters: dose 0.05 mg/kg
Procedure, shortened: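 Mouse forced swimming test with immobility time as the read-out. Single ip doses were 0.012, 0.025, 0.05, 0.2 or 0.5 mg/kg, with fluoxetine 20 mg/kg ip as reference. Results are compared against vehicle-treated mice and given as means ± SEMs of 8–9 animals.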

[7] = Permeability of the compound at 10 uM after 4 hrs by PAMPA assay; format: ADME
[8] = Aqueous solubility of the compound after 1 hr at pH 7.4; format: physicochemical; conditions: buffer, pH 7.4, 1 h
Mus musculus [9] = experiment: Effect on morphine-dependence in CD1 mouse assessed as decrease in naloxone-precipitated rearing at 0.05 mg/kg, ip administered acutely 15 mins prior to naloxone challenge relative to vehicle-treated control; format: functional, organism-based; parameters: dose 0.05 mg/kg
Procedure, shortened: as §1, with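 “Expression” for “Acquisition”, “a single acute” for “repeated”, “dose” for “dosing”, “naloxone in control and morphine-treated mice.” for “naloxone.”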

[10] = target: T2, 5-hydroxytryptamine receptor 1A (Homo sapiens, UniProt P08908); experiment: Displacement of [3H]8-OH-DPAT from human 5HT1A receptor expressed in HeLa cells after 30 mins; format: cell-based
T2 sequence (P08908 whole entry): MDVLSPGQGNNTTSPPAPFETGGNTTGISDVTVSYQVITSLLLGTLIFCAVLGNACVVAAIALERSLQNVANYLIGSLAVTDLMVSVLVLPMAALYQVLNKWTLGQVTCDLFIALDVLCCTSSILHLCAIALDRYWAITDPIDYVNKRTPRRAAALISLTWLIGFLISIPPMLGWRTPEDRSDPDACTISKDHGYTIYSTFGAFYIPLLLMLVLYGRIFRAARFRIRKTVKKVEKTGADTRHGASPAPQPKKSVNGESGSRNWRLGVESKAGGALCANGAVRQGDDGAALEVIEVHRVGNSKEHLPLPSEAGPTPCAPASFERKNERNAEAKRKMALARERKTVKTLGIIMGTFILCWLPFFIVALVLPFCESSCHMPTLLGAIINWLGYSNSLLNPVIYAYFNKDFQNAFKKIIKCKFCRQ
Procedure, shortened: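 pKi is derived from displacement of [3H]-8-OH-DPAT binding at human cloned 5-HT1A receptor. Values are means ± SEMs of 3–6 separate experiments.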

Mus musculus [11] = experiment: Effect on morphine-dependence in CD1 mouse assessed as decrease in naloxone-precipitated jumping at 0.05 mg/kg, ip administered acutely 15 mins prior to naloxone challenge relative to vehicle-treated control; format: functional, organism-based; parameters: dose 0.05 mg/kg
Procedure, shortened: as §1, with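 “Expression” for “Acquisition”, “a single acute” for “repeated”, “dose” for “dosing”, “naloxone in control and morphine-treated mice.” for “naloxone.”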

Mus musculus [12] = experiment: Effect on morphine-dependence in CD1 mouse assessed as decrease in naloxone-precipitated forepaw tremors at 0.05 mg/kg, ip administered chronically 15 mins prior to each morphine challenge relative to vehicle-treated control; format: functional, organism-based; parameters: dose 0.05 mg/kg; procedure, shortened: as §1
Mus musculus [13] = experiment: Effect on morphine-dependence in CD1 mouse assessed as decrease in naloxone-precipitated forepaw tremors at 0.05 mg/kg, ip administered acutely 15 mins prior to naloxone challenge relative to vehicle-treated control; format: functional, organism-based; parameters: dose 0.05 mg/kg
Procedure, shortened: as §1, with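 “Expression” for “Acquisition”, “a single acute” for “repeated”, “dose” for “dosing”, “naloxone in control and morphine-treated mice.” for “naloxone.”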

CC(Oc1ccccc1CC1CC1)C1=NCCN1 (racemic) [CYCLOMETHYLINE]
Intrinsic activity [1]: 0.8 | Activity (Mus musculus [2]): Active | Activity (Mus musculus [3]): Active | Activity (Mus musculus [4]): Active | Activity (Mus musculus [5]): Active | Activity (Mus musculus [6]): Active | permeability [7]: permeable | solubility [8]: soluble | Activity (Mus musculus [9]): Active | Ki [10]: 10.5 nM | Activity (Mus musculus [11]): Active | Activity (Mus musculus [12]): Active | Activity (Mus musculus [13]): Active
